Tn7 DDE FP: DD(E)-Tn7 binding inhibition, primary FP screen; FP displacement of FITC-Tn7 peptide from fibrin DD(E); 0% = median of compound wells per plate; inhibition, % at 8.3 µM; 370,000 tested, 0.13% active; AID 720508;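 active means inhibition above the mean of compounds falling within the control limits plus 3 SD of them, cut at about 14% in these data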
Target sequence (P02675 whole entry, looked up): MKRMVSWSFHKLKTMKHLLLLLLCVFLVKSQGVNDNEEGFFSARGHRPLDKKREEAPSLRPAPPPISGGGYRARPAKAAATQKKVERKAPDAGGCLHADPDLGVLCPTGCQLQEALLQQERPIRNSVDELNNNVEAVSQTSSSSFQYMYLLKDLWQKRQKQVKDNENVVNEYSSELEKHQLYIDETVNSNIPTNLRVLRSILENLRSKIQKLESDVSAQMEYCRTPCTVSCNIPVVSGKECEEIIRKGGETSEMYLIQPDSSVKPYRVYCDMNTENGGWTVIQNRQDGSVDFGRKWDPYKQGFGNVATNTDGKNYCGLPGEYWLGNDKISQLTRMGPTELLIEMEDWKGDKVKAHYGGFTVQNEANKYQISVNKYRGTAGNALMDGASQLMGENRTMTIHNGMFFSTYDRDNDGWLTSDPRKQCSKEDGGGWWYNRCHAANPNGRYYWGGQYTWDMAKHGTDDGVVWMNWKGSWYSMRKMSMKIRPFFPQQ
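system = human fibrin DD(E) protein | quantity = DD(E) 2 µM final | medium = Tris/NaCl/CaCl2 buffer, pH 7.8 | also added = labelled Tn7 tracer, 0.1 µM | compound dosing = single point at 8.3 µM | timing = compound with protein 10 min, then 3 h after probe, room temperature | signal = FP measurement | benchmarks = Aha-Tn7 high control | repeats = one replicate per compound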
SKN-1 block: blocks SKN-1 activity in C. elegans. C. elegans VP596 Pgst-4::GFP/RFP ratio, acrylamide-induced, 24 h. inhibition, % at 21.8 µM. 360,000 tested, 0.49% active;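 active means interference check ratio from 0.5 to 1.5 plus GFP to RFP signal ratio inhibition reaching or exceeding a fixed threshold, cut at about 30% in these data, passing the limit was not always enough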
MT1-MMP act inh: MT1-MMP (human) activation inhibition. HT1080 RFP-PRO-GFP cells, GFP/RFP ratio fluorescence, overnight; percent of plate control window, DMSO zero. GFP/RFP ratio change, % at 20 µM. 360,000 tested, 0.061% active. AID 651647;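 active means GFP/RFP ratio change of at least 30% with cell ATP level not reduced by more than half and red fluorescence within 50% of control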
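Test system: HT1080 RFP-PRO-GFP cells; Benchmarks: DMSO and RFP-L50D-GFP cell wells; Timing: cells overnight before dosing, compound overnight, 37 °C, 5% CO2; Compound: one 20 µM compound dose with 1% DMSO; Read-out: GFP/RFP fluorescence ratio.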
Tn6 DDE FP: inhibitors of Tn6 peptide binding to human fibrin DD(E). inhibition, % at 8.3 µM. P02675. Fibrin DD(E) TRITC-Tn6 fluorescence polarization displacement. 370,000 tested, 0.21% active;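 active means inhibition above a per-campaign cutoff: mean of compounds within control limits plus 3 SD, cut at about 15% in these data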
Of the large screens only hits and unclear results are named; the others gave an inactive call. Hits are enriched below; roughly 0.84% of the tested compounds scored in any of these assays.

CCCC(C(=O)Nc1ccc(S(=O)(=O)N2CCOCC2)cc1)c1ccccc1 (stereo not given)	SKN-1 block 36.9
CCC(NC(=O)Nc1ccc(O)cc1)(C(F)(F)F)C(F)(F)F	none
COc1cc2c(cc1OC)[C@@H](NC(=O)CCc1ccccc1)[C@H](OCc1ccccc1)C2	SKN-1 block 35
Clc1ccc(OCCCc2nc(-c3cccnc3)no2)c(Cl)c1	none
O=C(CSc1nc2ccccc2[nH]1)NN=Cc1ccccc1C(=O)O	none (no result: SKN-1 block, MT1-MMP act inh)
O=C(NCC(=O)N(Cc1cccs1)C(C(=O)NC1CCCCC1)c1ccncc1)c1ccco1 (stereo not given)	SKN-1 block 42
CCOC(=O)CSc1cc(C)c(C#N)c2nc3ccccc3n12	none
Fc1cccc(-c2csc(-c3ccno3)n2)c1	SKN-1 block 52
COc1ccc(N=Nc2cc(C)c(O)c(CN3CCCCC3)c2)cc1	SKN-1 block 50
C#CCNC(=O)C1=C[C@@H](c2cn(C(C)=O)c3ccccc23)C[C@@H](OCCCCO)O1	SKN-1 block 45
Cc1ccccc1C(=O)Nc1ccc2c(C#N)c3nc4ccccc4nc3n2c1	SKN-1 block 36
CCOC(=O)C1(C)CCCN1C(=O)c1ccc(Cl)nc1 (stereo not given)	none
COc1ccc(OCCN2CCC(C(=O)NC(C)c3cccc4ccccc34)CC2)cc1 (stereo not given)	none
O=C1NC[C@H](Cc2ccccc2)N(C[C@@H]2CCCN2C[C@H](Cc2ccc(O)cc2)N2C[C@H](Cc3ccccc3)N(CC3CCCCCC3)C(=O)C2=O)C1=O	SKN-1 block 37.1
O=C(c1cnn2c(C(F)(F)F)cc(-c3ccco3)nc12)N1CCCc2ccccc21	SKN-1 block 37
CCOc1ccccc1-n1c(=S)sc2c(=O)n(-c3ccc(C)cc3)c(=S)[nH]c21	none
Fc1ccc(-c2cnn3c(-c4ccncc4)ccnc23)cc1	SKN-1 block 41.5
Cc1ccc(-c2c(C)nn3c(N4CCOCC4)cc(C)nc23)cc1	SKN-1 block 35.3
N#Cc1c2c(c(Nc3ccc(F)cc3)n3c1nc1ccccc13)CCCC2	none
O=C(Nc1cccc(C(=O)O)c1)/C(=C\c1ccco1)NC(=O)c1ccc(Br)o1	none
CCOC(=O)C1(C(=O)OCC)N=C(c2ccccc2)C=C1c1ccccc1	none (no result: SKN-1 block, MT1-MMP act inh)
O=C(NCc1ccc2c(c1)OCO2)c1cccc(N2CCCC2=O)c1	SKN-1 block 43
COc1ccc(NC2CC(=O)N(CCc3ccccc3)C2=O)cc1 (stereo not given)	SKN-1 block 37.8
CN1CC=C2C(C#N)=C(N)C(C#N)(C#N)C(c3ccsc3)C2C1 (stereo not given)	none
C=CCNc1nc(NCCN2CCOCC2)nc(N2CCOCC2)n1	SKN-1 block 35.0
CC(C)NC(=O)C1(C)CSCC(=O)N1CCCN1CCOCC1 (stereo not given)	SKN-1 block 35
CCOC(=O)C1(C)CCCN1C(=O)c1sccc1C (stereo not given)	none
Cc1cc2ccccc2n1CCNC(=O)c1cccs1	SKN-1 block 46
COC(=O)c1ccc(C)c(-n2c(C)cc(C=O)c2C)c1	none
COC(=O)C1=C(C)NC(C)=C(C(=O)OC)C1c1ccc(OC(=O)c2ccco2)cc1	SKN-1 block 35.5
CN(C)C(=O)CN1C(=O)NC2(CCc3ccccc32)C1=O (stereo not given)	SKN-1 block 37
COc1ccc(OC)c(NC(=O)CSc2nnc(CNC(=O)c3ccccc3F)o2)c1	none
CCOCC(=O)Nc1cccc(Br)c1	SKN-1 block 37
COc1cccc(CNC(=O)c2cc3c(c(-c4cccc(-c5cccc(C#N)c5)c4)n2)[C@H](CCO)N(S(=O)C(C)(C)C)C3)c1 (stereo not given in full)	none
Clc1ccc(-c2csc(N3CCSCC3)n2)cc1	SKN-1 block 50
Nc1ccccc1NC(=O)c1ccccc1	none
O=C(CCc1ccccc1)N1CCN(c2ccc([N+](=O)[O-])cc2)CC1	none
CCC1CSC(Nc2ccc(C(=O)/C=C/c3cccc(C)c3)cc2)=N1 (stereo not given)	SKN-1 block 53.5
CCC(C)[C@H]1CNC(=O)C(=O)N1CCc1cccc2ccccc12 (stereo not given in full)	none
CC(C(=O)O)c1ccc(N2Cc3ccccc3C2=O)cc1 (stereo not given)	none
COc1ccc(OC)c(S(=O)(=O)NC2CC(=O)N(c3ccc(C)c(C)c3)C2)c1 (stereo not given)	none
N#CC(C#N)=C1NC2(CCCCC2)Cc2ccccc21	none
NNC(=O)CP(=O)(c1ccccc1)c1ccccc1	none
CN(C)CCn1c(SCc2ccccc2C#N)nc2c(sc3ccccc32)c1=O	none
O=[N+]([O-])c1cc2c(cc1Br)-c1ccccc1C2	SKN-1 block 52
CC(=O)c1cc2cccc(OC3(C)CCN(Cc4ccc(-c5ccccn5)cc4)C3)c2o1 (stereo not given)	none
O=C(Cc1ccccc1Cl)Nc1ccc(S(=O)(=O)Nc2nccs2)cc1	none
COc1cc(OC)c(-c2c3cc(O)c(=O)cc-3oc3cc(O)c(O)cc23)cc1OC	Tn6 DDE FP active
COc1cccc(NC(=O)N(C)C[C@H]2OCc3ccccc3-c3c(n(C)c4ccccc34)C(=O)N([C@H](C)CO)C[C@H]2C)c1	none (no result: SKN-1 block, MT1-MMP act inh)
COc1ccc(/C=N/Nc2nc(Nc3ccccc3)nc(N3CCCCC3)n2)cc1OC	SKN-1 block 37
CCCc1cc(-c2nc(-c3ccc(Cl)cc3)cs2)ccn1	SKN-1 block 56
Cc1ccc2nc(-c3ccc(NC(=S)NC4CC(C)(C)NC(C)(C)C4)cc3)sc2c1	SKN-1 block 84
N#CC1=C(N)OC2=C(CN(Cc3ccccc3)C/C2=C\c2cccnc2)C1c1cccnc1 (stereo not given)	none
CCc1nc2c(OCC3CCCCC3)cccn2c1N(C)C(=O)c1ccc(C)cc1	none
CC1CCCN(C(=O)c2ccc3c(c2NCCO)C(=O)c2ccccc2C3=O)C1 (stereo not given)	none
O=C(O)c1cc(-c2cccc3ccccc23)nc2ccccc12	SKN-1 block 37.2
CCOC(=O)c1sc2nc(C)nc(SC(C)C(=O)NC3CC3)c2c1C (stereo not given)	none
Cc1cc2ccccc2n1CCNC(=O)C1CCCC1	SKN-1 block 38
Oc1ccc(N=Cc2ccc(-c3cccs3)s2)cc1	Tn6 DDE FP 19
Clc1ccccc1-c1nc(-c2cccnc2)no1	SKN-1 block 34
c1ccc(CSc2nnc(-c3cccs3)o2)cc1	SKN-1 block 61
N/C(=N\N=C/c1ccc(F)cc1)N/N=C\c1ccc(F)cc1	SKN-1 block 51.2
CN(C)S(=O)(=O)c1ccc(N2CCCC2)c(C(=O)NCc2cccc(C(F)(F)F)c2)c1	SKN-1 block 47
CCc1nc2oc3ccccc3c(=O)c2c(=O)n1-c1ccccc1	SKN-1 block 30.2
Cc1cnc(C(=O)Nc2cccc3ncccc23)cn1	none
O=C(O)CN1C(=O)NC2(CCc3ccccc32)C1=O (stereo not given)	none
CCOc1ccc2nc(NC(=O)c3ccc(S(=O)(=O)N4CCOCC4)cc3)sc2c1	SKN-1 block 35.3
CCCn1cnc2cc(NCc3ccccn3)ccc21	none
Cc1ccccc1OCC(=O)NNC(=O)CSc1nc(N)cc(N)n1	none
N#C/C(=C\c1ccc(-c2ccccc2)o1)C(=O)Nn1cnnc1	SKN-1 block 51.0
Cc1ccc(CCNC(=O)c2coc3nc4ccccc4nc23)cc1	SKN-1 block 37

Screens from PubChem BioAssay.
